Measurements as given in ChEMBL document CHEMBL1671800, “Synthesis and antimycobacterial properties of N-substituted 6-amino-5-cyanopyrazine-2-carboxamides” (2011).
In brackets after ≈: the same amount, converted by molar mass. Activity calls are given as the source filed them. The calls are words filed in the database; no cut-off is given here.

Legend:
[1] = tested on: Staphylococcus epidermidis; assay: Antibacterial activity against Staphylococcus epidermidis H 6966/08 after 24 to 48 hrs by broth microdilution method; type: functional, organism-based
Enterobacter sp. = assay: Antibacterial activity against Enterobacter sp. J 14365/ 08 after 24 to 48 hrs by broth microdilution method; type: functional, organism-based
Staphylococcus aureus [2] = assay: Antibacterial activity against methicillin-resistant Staphylococcus aureus H 5996/08 after 24 to 48 hrs by broth microdilution method; type: functional, organism-based
Method in brief: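 Strains were subcultured on Mueller-Hinton agar at 35 °C, and the inoculum was suspended in 0.85% saline to 0.5 McFarland (1.5×10^8 CFU/mL). Microdilution was done in Mueller-Hinton broth, pH 7.0, with final DMSO at most 1% (v/v). MIC, set at 95% growth inhibition versus control, was read after 24 and 48 h of static incubation at 35 °C.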

Mycobacterium kansasii = assay: Antimycobacterial activity against Mycobacterium kansasii CNCTC My 235/80 after 6 days by microdilution method; type: functional; details: CNCTC My 235/80, 144 h
Method in brief: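 Compounds were dissolved in DMSO and diluted in Šula's semisynthetic medium at pH 5.5, at final concentrations of 200 to 3.125 μg/mL in twofold steps; DMSO stayed ≤1% v/v. The strain was added as a suspension in isotonic saline and incubated at 37 °C. Growth was read visually after 6 days; MIC is the lowest concentration that inhibited growth. Pyrazinamide served as standard.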

Pseudomonas aeruginosa = assay: Antibacterial activity against Pseudomonas aeruginosa CCM 1961 after 24 to 48 hrs by broth microdilution method; type: functional, organism-based
Method in brief: (§1)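 Strains subcultured on Mueller-Hinton agar at 35 °C and passaged onto MHA before testing. Inoculum suspended in sterile 0.85% saline and adjusted to 0.5 McFarland (1.5×10^8 CFU/mL). Compounds in DMSO (final ≤1% v/v) in Mueller-Hinton broth at pH 7.0, with medium and DMSO-alone controls. Static incubation at 35 °C; MIC taken as 95% growth inhibition versus control at 24 and 48 h.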

Mycobacterium avium [3] = assay: Antimycobacterial activity against Mycobacterium avium CNCTC My 80/72 after 14 days by microdilution method; type: functional; details: CNCTC My 80/72, 336 h
Method in brief: (§2)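 Compounds in DMSO were diluted in Šula's semisynthetic medium, pH 5.5, to final 200–3.125 μg/mL, with DMSO at most 1% (v/v). Mycobacteria were added as a suspension in isotonic saline and grown at 37 °C. MIC was read visually after 14 days as the lowest concentration inhibiting growth.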

Klebsiella pneumoniae [4] = assay: Antibacterial activity against Klebsiella pneumoniae D11750/08 after 24 to 48 hrs by broth microdilution method; type: functional, organism-based
[5] = tested on: Mycobacterium tuberculosis; assay: Antimycobacterial activity against Mycobacterium tuberculosis H37Rv CNCTC My 331/88 after 14 days by microdilution method; type: functional; details: H37Rv CNCTC My 331/88, 336 h; method in brief: as §2
Mycobacterium avium [6] = assay: Antimycobacterial activity against Mycobacterium avium CNCTC My 152/73 after 14 days by microdilution method; type: functional; details: CNCTC My 152/73, 336 h; method in brief: as §2
Staphylococcus aureus [7] = assay: Antibacterial activity against Staphylococcus aureus CCM 4516/08 after 24 to 48 hrs by broth microdilution method; type: functional, organism-based; method in brief: as §1
Escherichia coli = assay: Antibacterial activity against Escherichia coli CCM 4517 after 24 to 48 hrs by broth microdilution method; type: functional, organism-based; method in brief: as §1
Klebsiella pneumoniae [8] = assay: Antibacterial activity against ESBL-positive Klebsiella pneumoniae J 14368/08 after 24 to 48 hrs by broth microdilution method; type: functional, organism-based
Aspergillus fumigatus [9] = assay: Antifungal activity against Aspergillus fumigatus 231 after 48 hrs by broth microdilution method; type: functional
Method in brief: (§3)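 Broth microdilution. Compounds in DMSO were diluted twofold in RPMI 1640 with glutamine, buffered to pH 7.0 with MOPS. Final DMSO was at most 2.5% (v/v). Plates were incubated statically, in the dark and humid, at 35 °C and read at 24 and 48 h.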

Pichia kudriavzevii [10] = assay: Antifungal activity against Candida krusei E28 after 48 hrs by broth microdilution method; type: functional; method in brief: as §3
Pichia kudriavzevii [11] = assay: Antifungal activity against Candida krusei E28 after 24 hrs by broth microdilution method; type: functional; method in brief: as §3
[12] = tested on: Trichophyton mentagrophytes; assay: Antifungal activity against Trichophyton mentagrophytes 445 after 72 hrs by broth microdilution method; type: functional
Method in brief: (§4)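 Trichophyton mentagrophytes was tested by twofold broth microdilution in MOPS-buffered RPMI 1640 with glutamine, pH 7.0, with final DMSO at most 2.5% (v/v). Incubation was static, dark and humid at 35 °C, and plates were read at 72 and 120 h.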

Lichtheimia corymbifera [13] = assay: Antifungal activity against Absidia corymbifera 272 after 24 hrs by broth microdilution method; type: functional; method in brief: as §3
Nakaseomyces glabratus [14] = assay: Antifungal activity against Candida glabrata 20/I after 24 hrs by broth microdilution method; type: functional; method in brief: as §3
[15] = tested on: Trichophyton mentagrophytes; assay: Antifungal activity against Trichophyton mentagrophytes 445 after 120 hrs by broth microdilution method; type: functional; method in brief: as §4
Candida albicans [16] = assay: Antifungal activity against Candida albicans ATCC 44859 after 48 hrs by broth microdilution method; type: functional; method in brief: as §3
Lichtheimia corymbifera [17] = assay: Antifungal activity against Absidia corymbifera 272 after 48 hrs by broth microdilution method; type: functional; method in brief: as §3
Trichosporon beigelii [18] = assay: Antifungal activity against Trichosporon beigelii 1188 after 24 hrs by broth microdilution method; type: functional; method in brief: as §3
Nakaseomyces glabratus [19] = assay: Antifungal activity against Candida glabrata 20/I after 48 hrs by broth microdilution method; type: functional; method in brief: as §3
Candida tropicalis [20] = assay: Antifungal activity against Candida tropicalis 156 after 24 hrs by broth microdilution method; type: functional; method in brief: as §3
Candida tropicalis [21] = assay: Antifungal activity against Candida tropicalis 156 after 48 hrs by broth microdilution method; type: functional; method in brief: as §3
Trichosporon beigelii [22] = assay: Antifungal activity against Trichosporon beigelii 1188 after 48 hrs by broth microdilution method; type: functional; method in brief: as §3
Aspergillus fumigatus [23] = assay: Antifungal activity against Aspergillus fumigatus 231 after 24 hrs by broth microdilution method; type: functional; method in brief: as §3
Candida albicans [24] = assay: Antifungal activity against Candida albicans ATCC 44859 after 24 hrs by broth microdilution method; type: functional; method in brief: as §3

Compound | Activity [1] | Activity (Enterobacter sp.) | Activity (Staphylococcus aureus [2]) | MIC (Mycobacterium kansasii) | Activity (Pseudomonas aeruginosa) | MIC (Mycobacterium avium [3]) | Activity (Klebsiella pneumoniae [4]) | MIC [5] | MIC (Mycobacterium avium [6]) | Activity (Staphylococcus aureus [7]) | Activity (Escherichia coli) | Activity (Klebsiella pneumoniae [8]) | further results
CN1CCN(c2nc(C(N)=O)cnc2C#N)CC1 | inactive | inactive | inactive | > 200 µg/mL | inactive | > 200 µg/mL | inactive | > 200 µg/mL | > 200 µg/mL | inactive | inactive | inactive | –
NYSTATIN | – | – | – | – | – | – | – | – | – | – | – | – | MIC (Aspergillus fumigatus [9]): 3.9 µM; MIC (Pichia kudriavzevii [10]): 3.9 µM; MIC (Pichia kudriavzevii [11]): 1.95 µM; MIC [12]: 3.9 µM; MIC (Lichtheimia corymbifera [13]): 15.6 µM; MIC (Nakaseomyces glabratus [14]): 1.95 µM; MIC [15]: 7.81 µM; MIC (Candida albicans [16]): 1.95 µM; MIC (Lichtheimia corymbifera [17]): 31.2 µM; MIC (Trichosporon beigelii [18]): 1.95 µM; MIC (Nakaseomyces glabratus [19]): 1.95 µM; MIC (Candida tropicalis [20]): 1.95 µM; MIC (Candida tropicalis [21]): 3.9 µM; MIC (Trichosporon beigelii [22]): 1.95 µM; MIC (Aspergillus fumigatus [23]): 1.95 µM; MIC (Candida albicans [24]): 0.98 µM
CCN(CC)c1nc(C(N)=O)cnc1C#N | inactive | inactive | inactive | > 200 µg/mL | inactive | > 200 µg/mL | inactive | > 200 µg/mL | > 200 µg/mL | inactive | inactive | inactive | –
CNc1nc(C(N)=O)cnc1C#N | inactive | inactive | inactive | > 200 µg/mL | inactive | > 200 µg/mL | inactive | 200 µg/mL (≈ 1130 µM) | > 200 µg/mL | inactive | inactive | inactive | –
CCCNc1nc(C(N)=O)cnc1C#N | inactive | inactive | inactive | > 200 µg/mL | inactive | > 200 µg/mL | inactive | 50 µg/mL (≈ 244 µM) | > 200 µg/mL | inactive | inactive | inactive | –
CCCCCCNc1nc(C(N)=O)cnc1C#N | inactive | inactive | inactive | > 200 µg/mL | inactive | > 200 µg/mL | inactive | 12.5 µg/mL (≈ 50.5 µM) | > 200 µg/mL | inactive | inactive | inactive | –
N#Cc1ncc(C(N)=O)nc1NC1CCCC1 | inactive | inactive | inactive | > 200 µg/mL | inactive | > 200 µg/mL | inactive | > 200 µg/mL | > 200 µg/mL | inactive | inactive | inactive | –
CCCCNc1nc(C(N)=O)cnc1C#N | inactive | inactive | inactive | > 200 µg/mL | inactive | > 200 µg/mL | inactive | > 200 µg/mL | > 200 µg/mL | inactive | inactive | inactive | –
NC(=O)c1cnccn1 [PYRAZINAMIDE] | – | – | – | > 200 µg/mL | – | > 200 µg/mL | – | 12.5 µg/mL (≈ 102 µM) | > 200 µg/mL | – | – | – | –
CCNc1nc(C(N)=O)cnc1C#N | inactive | inactive | inactive | > 200 µg/mL | inactive | > 200 µg/mL | inactive | 100 µg/mL (≈ 523 µM) | > 200 µg/mL | inactive | inactive | inactive | –
OC(Cn1cncn1)(Cn1cncn1)c1ccc(F)cc1F [FLUCONAZOLE] | – | – | – | – | – | – | – | – | – | – | – | – | MIC (Aspergillus fumigatus [9]; Aspergillus fumigatus, 231, 48 h): > 500 µM; MIC (Pichia kudriavzevii [10]; E28, 48 h): 250 µM (≈ 76.6 µg/mL); MIC (Pichia kudriavzevii [11]; E28, 24 h): 125 µM (≈ 38.3 µg/mL); MIC ([12]; Trichophyton mentagrophytes, 445, 72 h): 7.81 µM (≈ 2.39 µg/mL); MIC (Lichtheimia corymbifera [13]; Lichtheimia corymbifera, 272, 24 h): > 500 µM; MIC (Nakaseomyces glabratus [14]): 62.5 µM (≈ 19.1 µg/mL); MIC ([15]; Trichophyton mentagrophytes, 445, 120 h): 125 µM (≈ 38.3 µg/mL); MIC (Candida albicans [16]; ATCC 44859, 48 h): 0.24 µM (≈ 0.0735 µg/mL); MIC (Lichtheimia corymbifera [17]; Lichtheimia corymbifera, 272, 48 h): > 500 µM; MIC (Trichosporon beigelii [18]; Trichosporon beigelii, 1188, 24 h): 250 µM (≈ 76.6 µg/mL); MIC (Nakaseomyces glabratus [19]): 250 µM (≈ 76.6 µg/mL); MIC (Candida tropicalis [20]; Candida tropicalis, 156, 24 h): > 500 µM; MIC (Candida tropicalis [21]; Candida tropicalis, 156, 48 h): > 500 µM; MIC (Trichosporon beigelii [22]; Trichosporon beigelii, 1188, 48 h): 500 µM (≈ 153 µg/mL); MIC (Aspergillus fumigatus [23]; Aspergillus fumigatus, 231, 24 h): > 500 µM; MIC (Candida albicans [24]; ATCC 44859, 24 h): 0.24 µM (≈ 0.0735 µg/mL)
N#Cc1ncc(C(N)=O)nc1NC1CCCCC1 | inactive | inactive | inactive | > 200 µg/mL | inactive | > 200 µg/mL | inactive | > 200 µg/mL | > 200 µg/mL | inactive | inactive | inactive | –
CCCCCCCNc1nc(C(N)=O)cnc1C#N | inactive | inactive | inactive | 100 µg/mL (≈ 383 µM) | inactive | 100 µg/mL (≈ 383 µM) | inactive | 12.5 µg/mL (≈ 47.8 µM) | 100 µg/mL (≈ 383 µM) | inactive | inactive | inactive | –
N#Cc1ncc(C(N)=O)nc1NC1CCCCCC1 | inactive | inactive | inactive | > 200 µg/mL | inactive | > 200 µg/mL | inactive | > 200 µg/mL | > 200 µg/mL | inactive | inactive | inactive | –
CCCCCCCCNc1nc(C(N)=O)cnc1C#N | inactive | inactive | inactive | > 200 µg/mL | inactive | > 200 µg/mL | inactive | > 200 µg/mL | > 200 µg/mL | inactive | inactive | inactive | –
N#Cc1ncc(C(N)=O)nc1N1CCOCC1 | inactive | inactive | inactive | > 200 µg/mL | inactive | > 200 µg/mL | inactive | > 200 µg/mL | > 200 µg/mL | inactive | inactive | inactive | –
